Source: ChEMBL document CHEMBL1687899, “Structure-activity relationships in nucleotide oligomerization domain 1 (Nod1) agonistic γ-glutamyldiaminopimelic acid derivatives” (J Med Chem, 2011)
Active and inactive are the calls of the source. No cut-off for these calls is given here.

Key:
[1] = biological target: T1, Nucleotide-binding oligomerization domain-containing protein 1 (Homo sapiens, UniProt Q9Y239); assay: Agonist activity at human NOD-1 expressed in human HEK293 cells assessed as NF-kappaB induction by spectrophotometric analysis; type: functional, cell-based
T1 sequence (Q9Y239 whole entry): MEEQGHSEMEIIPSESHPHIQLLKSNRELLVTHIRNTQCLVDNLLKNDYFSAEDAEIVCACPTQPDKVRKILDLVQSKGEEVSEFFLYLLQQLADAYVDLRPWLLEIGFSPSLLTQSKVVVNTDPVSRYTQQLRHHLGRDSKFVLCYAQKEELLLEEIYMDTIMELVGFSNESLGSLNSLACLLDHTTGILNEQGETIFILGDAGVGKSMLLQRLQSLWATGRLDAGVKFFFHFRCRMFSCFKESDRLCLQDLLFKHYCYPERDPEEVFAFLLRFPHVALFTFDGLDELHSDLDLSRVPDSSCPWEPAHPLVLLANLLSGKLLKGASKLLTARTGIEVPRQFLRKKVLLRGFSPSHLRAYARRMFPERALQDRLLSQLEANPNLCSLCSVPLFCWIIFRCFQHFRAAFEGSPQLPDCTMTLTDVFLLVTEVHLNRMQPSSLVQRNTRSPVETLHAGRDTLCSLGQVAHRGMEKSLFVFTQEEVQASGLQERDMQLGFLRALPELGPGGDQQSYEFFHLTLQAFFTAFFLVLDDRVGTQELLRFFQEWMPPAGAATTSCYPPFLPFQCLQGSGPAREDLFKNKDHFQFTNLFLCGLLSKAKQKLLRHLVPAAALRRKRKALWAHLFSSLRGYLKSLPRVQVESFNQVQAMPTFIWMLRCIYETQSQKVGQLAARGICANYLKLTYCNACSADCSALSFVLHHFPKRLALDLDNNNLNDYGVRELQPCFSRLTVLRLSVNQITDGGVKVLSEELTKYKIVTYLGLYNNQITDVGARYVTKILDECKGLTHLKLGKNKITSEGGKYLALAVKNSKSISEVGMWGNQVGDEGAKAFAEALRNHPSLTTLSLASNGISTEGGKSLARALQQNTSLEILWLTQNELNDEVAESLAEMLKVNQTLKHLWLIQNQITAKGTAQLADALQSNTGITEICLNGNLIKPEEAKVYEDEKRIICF
How it was run: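 HEK-Blue cells (HEK293 stably transfected with human Nod1 and an NF-κB/AP-1-inducible secreted alkaline phosphatase reporter) were kept in selection medium with zeocin and normocin. Cells at ~10^5 cells/mL were grown to confluency and then given graded compound concentrations. Supernatant sAP was read spectrophotometrically at 620 nm with an alkaline phosphatase-specific chromogen.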

[2] = Upregulation of CD11b expression in human […] by flow cytometry; type: functional, cell-based
How it was run: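 Fresh anticoagulated human whole blood was incubated with graded compound dilutions for 1 h at 37°C, with saline negative controls. Samples were chilled 15 min, then stained with anti-CD11b/Mac-1 on ice for 30 min so only surface CD11b was labelled. Erythrocytes were lysed and leukocytes fixed, then washed. Flow cytometry in single-color PE mode acquired 20,000 gated events.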

[3] = Upregulation of p38 MAPK expression in human […] by flow cytometry; type: functional, cell-based
How it was run: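 Fresh heparinized human whole blood was incubated with graded compound concentrations diluted in saline for 15 min at 37°C. Erythrocytes were lysed and leukocytes fixed in one step, then permeabilized in ice-cold methanol for 30 min. Cells were stained 60 min with PE anti-phospho-p38MAPK (pT180/pY182) or a PE IgG1 κ isotype control. Flow cytometry acquired 20,000 gated events.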

PBMC [4] = assay: Upregulation of interleukin 19 in human PBMC at 20 ug/ml after 2 hrs; type: functional
How it was run: (§1)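 PBMCs were isolated from fresh heparin-anticoagulated human blood and stimulated with compound at 20 μg/mL for 2 h. Total RNA was extracted from treated and negative-control PBMC samples for transcriptomal profiling.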

PBMC [5] = assay: Upregulation of interleukin 6 in human PBMC at 20 ug/ml after 2 hrs; type: functional; how it was run: as §1
PBMC [6] = assay: Upregulation of interleukin 1alpha in human PBMC at 20 ug/ml after 2 hrs; type: functional; how it was run: as §1
PBMC [7] = assay: Upregulation of interleukin 1F9 in human PBMC at 20 ug/ml after 2 hrs; type: functional; how it was run: as §1
PBMC [8] = assay: Upregulation of interleukin 17A in human PBMC at 20 ug/ml after 2 hrs; type: functional; how it was run: as §1
PBMC [9] = assay: Upregulation of interleukin 1RN in human PBMC at 20 ug/ml after 2 hrs; type: functional; how it was run: as §1
PBMC [10] = assay: Upregulation of interleukin 12B in human PBMC at 20 ug/ml after 2 hrs; type: functional; how it was run: as §1
PBMC [11] = assay: Upregulation of interleukin 3 in human PBMC at 20 ug/ml after 2 hrs; type: functional; how it was run: as §1
PBMC [12] = assay: Upregulation of interleukin 1B in human PBMC at 20 ug/ml after 2 hrs; type: functional; how it was run: as §1
PBMC [13] = assay: Upregulation of interleukin 20 in human PBMC at 20 ug/ml after 2 hrs; type: functional; how it was run: as §1
PBMC [14] = assay: Upregulation of interleukin 22 in human PBMC at 20 ug/ml after 2 hrs; type: functional; how it was run: as §1
PBMC [15] = assay: Upregulation of interleukin 10 in human PBMC at 20 ug/ml after 2 hrs; type: functional; how it was run: as §1
PBMC [16] = assay: Upregulation of interleukin 2RA in human PBMC at 20 ug/ml after 2 hrs; type: functional; how it was run: as §1
PBMC [17] = assay: Upregulation of interleukin 24 in human PBMC at 20 ug/ml after 2 hrs; type: functional; how it was run: as §1
PBMC [18] = assay: Upregulation of interleukin 17RD in human PBMC at 20 ug/ml after 2 hrs; type: functional; how it was run: as §1
PBMC [19] = assay: Upregulation of interleukin 1F5 in human PBMC at 20 ug/ml after 2 hrs; type: functional; how it was run: as §1
PBMC [20] = assay: Upregulation of interleukin 8 in human PBMC at 20 ug/ml after 2 hrs; type: functional; how it was run: as §1
PBMC [21] = assay: Upregulation of interleukin 1F10 in human PBMC at 20 ug/ml after 2 hrs; type: functional; how it was run: as §1
PBMC [22] = assay: Upregulation of interleukin 18 in human PBMC at 20 ug/ml after 2 hrs; type: functional; how it was run: as §1
PBMC [23] = assay: Downregulation of interleukin 31RA in human PBMC at 20 ug/ml after 2 hrs; type: functional; how it was run: as §1
PBMC [24] = assay: Downregulation of interleukin 22RA1 in human PBMC at 20 ug/ml after 2 hrs; type: functional; how it was run: as §1
PBMC [25] = assay: Downregulation of interleukin 8RB in human PBMC at 20 ug/ml after 2 hrs; type: functional; how it was run: as §1
PBMC [26] = assay: Downregulation of interleukin 1RAPL1 in human PBMC at 20 ug/ml after 2 hrs; type: functional; how it was run: as §1
PBMC [27] = assay: Downregulation of interleukin 1RAP in human PBMC at 20 ug/ml after 2 hrs; type: functional; how it was run: as §1
[28] = biological target: Triggering receptor expressed on myeloid cells 1 (Homo sapiens) (UniProt Q9NP99); assay: Induction of TREM-1-mediated activation of IL-6 signaling pathway in human PBMC at 20 ug/ml; how it was run: as §1
[29] = biological target: Triggering receptor expressed on myeloid cells 1 (Homo sapiens) (UniProt Q9NP99); assay: Induction of TREM-1-mediated T-helper cell differentiation in human PBMC at 20 ug/ml; type: cell-based; how it was run: as §1
[30] = biological target: Triggering receptor expressed on myeloid cells 1 (Homo sapiens) (UniProt Q9NP99); assay: Induction of TREM-1-mediated dendritic cell maturation in human PBMC at 20 ug/ml; how it was run: as §1
[31] = biological target: Triggering receptor expressed on myeloid cells 1 (Homo sapiens) (UniProt Q9NP99); assay: Induction of TREM-1-mediated LXR/RXR activation in human PBMC at 20 ug/ml; how it was run: as §1
[32] = biological target: Triggering receptor expressed on myeloid cells 1 (Homo sapiens) (UniProt Q9NP99); assay: Induction of TREM-1-mediated activation of NF-kappaB signalling pathway in human PBMC at 20 ug/ml; how it was run: as §1
[33] = biological target: Triggering receptor expressed on myeloid cells 1 (Homo sapiens) (UniProt Q9NP99); assay: Induction of TREM-1-mediated activation of IL-10 signalling pathway in human PBMC at 20 ug/ml; how it was run: as §1
[34] = biological target: Triggering receptor expressed on myeloid cells 1 (Homo sapiens) (UniProt Q9NP99); assay: Induction of TREM-1-mediated activation of IRF by cytosolic pattern recognition receptors in human PBMC at 20 ug/ml; how it was run: as §1
[35] = biological target: Triggering receptor expressed on myeloid cells 1 (Homo sapiens) (UniProt Q9NP99); assay: Induction of TREM-1-mediated activation of IL-9 signalling pathway in human PBMC at 20 ug/ml; how it was run: as §1
[36] = biological target: Triggering receptor expressed on myeloid cells 1 (Homo sapiens) (UniProt Q9NP99); assay: Induction of TREM-1-mediated activation of TNFR2 signalling pathway in human PBMC at 20 ug/ml; how it was run: as §1
[37] = biological target: Triggering receptor expressed on myeloid cells 1 (Homo sapiens) (UniProt Q9NP99); assay: Induction of TREM-1-mediated activation of PPAR signalling pathway in human PBMC at 20 ug/ml; how it was run: as §1
[38] = biological target: Triggering receptor expressed on myeloid cells 1 (Homo sapiens) (UniProt Q9NP99); assay: Induction of TREM-1-mediated activation of p38 MAPK signalling pathway in human PBMC at 20 ug/ml; how it was run: as §1
[39] = biological target: Triggering receptor expressed on myeloid cells 1 (Homo sapiens) (UniProt Q9NP99); assay: Induction of TREM-1-mediated activation of IL12 signalling and production in human PBMC at 20 ug/ml; how it was run: as §1
[40] = biological target: Triggering receptor expressed on myeloid cells 1 (Homo sapiens) (UniProt Q9NP99); assay: Induction of TREM-1-mediated activation of communication between innate and adaptive immune cells in human PBMC at 20 ug/ml; type: cell-based; how it was run: as §1

Chain of Triggering receptor expressed on myeloid cells 1 (Homo sapiens) (Q9NP99 whole entry, looked up): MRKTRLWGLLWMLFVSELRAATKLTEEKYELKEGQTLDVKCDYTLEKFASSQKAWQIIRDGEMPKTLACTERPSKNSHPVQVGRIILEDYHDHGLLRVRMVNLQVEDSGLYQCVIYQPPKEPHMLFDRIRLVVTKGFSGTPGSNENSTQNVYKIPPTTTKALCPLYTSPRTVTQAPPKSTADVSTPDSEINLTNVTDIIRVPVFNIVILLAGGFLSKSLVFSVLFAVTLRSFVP

CCCCCCCCCCCC(=O)NC(CCCC(NC(=O)CC[C@@H](NC(=O)CCCCCCCCCCC)C(=O)O)C(=O)O)C(=O)O (stereo not given in full)
EC50 [1]: 0.58 nM

CCCCCCCCCCCC(=O)N[C@H](CCC(=O)NCCCC[C@@H](N)C(=O)O)C(=O)O
EC50 [1]: 0.37 nM

CCCCCCCCCCCCN(CCCCCCCCCCCC)[C@H](CCC(=O)NC(CCCC(N)C(=O)O)C(=O)O)C(=O)O (stereo not given in full)
EC50 [1]: 0.0015 nM | Activity [2]: Dose-dependent effect | Activity [3]: Dose-dependent effect | fold change (FC) (PBMC [4]): 30.39 | fold change (FC) (PBMC [5]): 29.54 | fold change (FC) (PBMC [6]): 14.34 | fold change (FC) (PBMC [7]): 11.1 | fold change (FC) (PBMC [8]): 10.56 | fold change (FC) (PBMC [9]): 4.94 | fold change (FC) (PBMC [10]): 6.13 | fold change (FC) (PBMC [11]): 5.99 | fold change (FC) (PBMC [12]): 4.14 | fold change (FC) (PBMC [13]): 4 | fold change (FC) (PBMC [14]): 3.87 | fold change (FC) (PBMC [15]): 3.62 | fold change (FC) (PBMC [16]): 3.57 | fold change (FC) (PBMC [17]): 3.41 | fold change (FC) (PBMC [18]): 3.17 | fold change (FC) (PBMC [19]): 3.15 | fold change (FC) (PBMC [20]): 2.29 | fold change (FC) (PBMC [21]): 2.05 | fold change (FC) (PBMC [22]): 2.03 | fold change (FC) (PBMC [23]): 4.05 | fold change (FC) (PBMC [24]): 3.69 | fold change (FC) (PBMC [25]): 2.75 | fold change (FC) (PBMC [26]): 2.06 | fold change (FC) (PBMC [27]): 2.02 | Activity [28]: Active | Activity [29]: Active | Activity [30]: Active | Activity [31]: Active | Activity [32]: Active | Activity [33]: Active | Activity [34]: Active | Activity [35]: Active | Activity [36]: Active | Activity [37]: Active | Activity [38]: Active | Activity [39]: Active | Activity [40]: Active

CCCCCCCCCCCNC(=O)[C@H](N)CCC(=O)NC(CCCC(N)C(=O)O)C(=O)O (stereo not given in full)
EC50 [1]: 0.826 nM

CCCCCCCCCCCOC(=O)[C@@H](CCC(=O)NC(CCCC(N)C(=O)O)C(=O)O)NC(=N)N (stereo not given in full)
EC50 [1]: 0.238 nM

CCCCCCCCCCCC(=O)N[C@H](CCC(=O)NCCCC[C@H](N)C(=O)O)C(=O)O
EC50 [1]: 0.96 nM
